Measurements published in the array DNA melting data of Ke et al. (doi:10.1101/2024.01.08.574731).

Columns and labels:
[1] = melting temperature; fluorescence melt of hairpins on a sequencing array, two-state fit, raised by 9.35 °C to match UV melts; conditions: sodium 0.088 M
Summary of the method: (§1)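 Folding enthalpy and melting temperature come from bootstrapped two-state fits to Cy3 fluorescence of library hairpins carrying annealed Cy3 and quencher oligos on a sequenced MiSeq flow cell. Imaging was done in 50 mM Na-HEPES pH 8.0, 25 mM NaCl, stepping by 2.5 °C up to 60 °C, and signals were normalised to pre-quench Cy3 and to control constructs. Results of four replicates were combined by inverse variance, and fitted temperatures were raised by 9.35 °C to match UV melts.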

[2] = folding enthalpy; higher = less favourable; fluorescence melt of hairpins on a sequencing array, two-state fit; conditions: sodium 0.088 M
Summary of the method: as §1

Sequence	Tm [1] [°C]	folding enthalpy [2] [kcal/mol]
GACAACGGAAACGTCGTC (((.(((....))).)))	43.4	-29.5
CGATCTCGGAAACGATCG (((..(((....))))))	36.7	-20.3
GGCGTGGGAAACTACGCC (((((.(....).)))))	61.2	-48
GAGGAGACGAAAGTCCTC (((..(((....))))))	40.8	-15.5
GCGTCAATACGC ((((....))))	51.4	-22.8
GTCATCGAAAGATAGGAC ((((((....)))..)))	30.9	-15.7
GCACCCCGAAAGGGTTGC (((.(((....))).)))	55.1	-34.8
GCGTACCGAAAGGTTCGC (((.(((....))).)))	63	-50.5
GTTGACGGAAACGTCGAC ((.((((....)))).))	54.8	-43.4
GCTAGGACGAAAGTCAGC (((..(((....))))))	42.7	-16.6
GATCCAGCCGTGGATC ((((((....))))))	52.8	-41.2
GACCAGGGAAACCTGGTC (((((((....)))))))	67.5	-34.4
GCGGCCGAAAGGCCACGC ((((((....)))..)))	65.1	-13.6
AGAAACCGAAAGGCTTCT ((((.((....)).))))	40.9	-28.4
GTTGGCGAAAGCCCAAAC ((((((....)))..)))	24.8	-7.1
GGTTCGGGAAACCGAATC (.(((((....))))).)	50.6	-27.1
GACCGAACGAAAGTTGTC (((..(((....))))))	29.5	-17
GCTCGCCCGAAAGGGAGC (((..(((....))))))	48.4	-16.8
GCTGTTGGAAACGACAGC (((((.(....).)))))	54.7	-40.7
GATCATGGTATGATC ((((((...))))))	48.9	-36.3
GATCCTTTTAGGATC ((((((...))))))	58.9	-28.8
GATCTGAGCTCAGATC ((((((....))))))	55.6	-51.6
GCGACGCGAAAGCCTTGC ((.(.((....)).).))	35.9	-12

Sequence	Tm [1] [°C]	folding enthalpy [2] [kcal/mol]
GATCCACAATGGATC ((((((...))))))	48.3	-30.7
GATTCACGAAAGTGATC (((.(((....))))))	42.3	-13.4
GATCGTCGGCACGATC ((((((....))))))	53	-21.4
GTCACTCGAAAGAGGAC (((.(((....))))))	45.8	-23.9
GAGTGAGGAAACTCACCC (.(((((....))))).)	39.4	-13.9
GAATGTGGAAACATGTTC (((..((....))..)))	31.4	-18.7
CGTCCGGAAACGGTAACG ((((((....)))..)))	37.8	-25.1
GTAAGCGAAAGCTTTTAC ((((((....)))..)))	29.7	-11.8
GTTGGTCGAAAGACGAAC (((.(((....))).)))	48.1	-29.9
GCGGAGCGAAAGCTTTGC ((..(((....)))..))	45.5	-14.3
GATCTCTCTAGAGATC ((((((....))))))	56.3	-37.4
GATCTCTGCAGAGATC ((((((....))))))	57	-41.6
GGGGCCGAAAGGCATCCC ((((((....)))..)))	54.9	-13.9
GATCAGGAAGCTGATC ((((((....))))))	53.9	-34.2
GATCTCGTGCGAGATC ((((((....))))))	56.3	-54.9
GCTCGCGAAAGCGCAGC ((((((....))).)))	54.4	-19.6
GCTCTGGGAAACTAGGGC ((.((.(....).)).))	36.5	-27.7
GATCAGCACCCTGATC ((((((....))))))	48.7	-33.1
GTGAAGCGAAAGCTCAC (((.(((....))))))	56	-26.2
GCCCCCGAAAGGGGAGGC ((((((....)))..)))	59.9	-13.8
GATCCGAAAACGGATC ((((((....))))))	52.6	-37
GCCGTTCCGAAAGGAGGC (((..(((....))))))	50.7	-24.4
GGTGTTGGAAACAACATC (.(((((....))))).)	48.2	-24.3

Sequence	Tm [1] [°C]	folding enthalpy [2] [kcal/mol]
GGCTGTCCGAAAGGAGCC (((..(((....))))))	47.4	-25.1
GCGAACGAAAGTTCTCGC ((((((....)))..)))	45.6	-18.8
GGGGCCGAAAGGCTGCCC ((((((....)))..)))	46.4	-14.2
CGAGGCGGAAACGCGTCG (((.(((....))).)))	62.5	-32.1
GTTGTCCGAAAGGAGAAC (((.(((....))).)))	51.2	-28.5
GCGACTGGAAACGGTTGC ((.((.(....).)).))	43.9	-32.1
GTACCTCGAAAGAGATAC (((.(((....))).)))	38.7	-28.3
AAAGGGAAACCTTT (((((....)))))	32.2	-10
GATCTGTTAACAGATC ((((((....))))))	54.7	-39.8
GCTCCGCGAAAGCGTAGC (((.(((....))).)))	51.8	-32.6
GGAAGGGGAAACCCTTTC (.(((((....))))).)	44.7	-24.2
GTGGTACCGAAAGGTCAC (((..(((....))))))	38.4	-18.4
GATCTGCAACCAGATC ((((((....))))))	46.2	-31.7
GCCCCCGAAAGGGAGGGC ((((((....)))..)))	59.8	-30
GATCCCAGTGGGATC ((((((...))))))	60.8	-40.6
GTCAGGGGAAACCCTAAC ((.((((....)))).))	29.6	-14.5
GCTGCCGGAAACAGCAGC (((((.(....).)))))	53.8	-34.1
GAGAGACGAAAGTCACTC (((.(((....))).)))	51.3	-35.1
GCAGTGAAAACTGC (((((....)))))	61.2	-28.1
GATCATTAATATGATC ((((((....))))))	45.5	-37.1
GCGTTACTACGC ((((....))))	54.8	-26.7
GAGTACGAAAGTACGCTC ((((((....)))..)))	53.9	-16.3
GTATCCCGAAAGGGTAC (((.(((....))))))	49	-17.9

Sequence	Tm [1] [°C]	folding enthalpy [2] [kcal/mol]
CGGCTCGGAAACGACCCG (((.(((....))).)))	42.9	-29.4
GTTAAGGGAAACCTTAGC (.(((((....))))).)	34.8	-23.4
GTAGCGACGAAAGTCTAC (((..(((....))))))	26.9	-13.2
GATCAATCCGTTGATC ((((((....))))))	47	-32.5
GATCTCTCGAGAGATC ((((((....))))))	54.1	-40.5
TGGACGAAAGTCCA (((((....)))))	67.5	-19.4
GATGGTGGAAACGCCATC (((((.(....).)))))	53.4	-44.2
GATCCATAGTTGGATC ((((((....))))))	50.6	-33.2
GTTACCGAAAGGTTCAAC ((((((....)))..)))	25	-8.36
GAACAGGGAAACCCGTTC ((((.((....)).))))	41.8	-24.4
GGCCGGGGAAACCTGGCC ((((.((....)).))))	68	-38.4
GATCTTTCTAAAGATC ((((((....))))))	47.3	-37.7
GTGGCCGAAAGGCTGCAC ((((((....)))..)))	46.7	-12.4
GAAACCGGAAACGGCTTC (((.(((....))).)))	42	-23.6
GCGTGGGGAAACTCGCGC (((.(.(....).).)))	54	-35.6
GAGTCCGGAAACGAACTC ((((.((....)).))))	41.7	-34.6
GAGGGGGCGAAAGCCCTC (((..(((....))))))	40.6	-7.85
GCGGCCGAAAGGCTCGC ((((((....))).)))	68.8	-23.5
GGCCTCGCGAAAGCGGCC (((..(((....))))))	59.4	-17.5
GCATAACGAAAGTTTTGC (((.(((....))).)))	48.8	-30.7
GATCAGACGGCTGATC ((((((....))))))	51.7	-52.4
GTTTCTGAAAAGAAAC ((((((....))))))	50.2	-37
GCCTGGCGAAAGCCGCGC ((..(((....)))..))	52.3	-16.8
